Test results reported in ChEMBL document CHEMBL1240350, “In vitro activity of CEM-101 against Streptococcus pneumoniae and Streptococcus pyogenes with defined macrolide resistance mechanisms” (Antimicrob Agents Chemother, 2010).
In brackets after ≈: the same amount, converted by molar mass.

Assays:
Streptococcus pneumoniae [1] = assay: Antibacterial activity against macrolide-susceptible Streptococcus pneumoniae 1077 after 43 passages and 10 compound-free subculturing by retest method; assay type: functional
Streptococcus pyogenes [2] = assay: Antibacterial activity against macrolide-susceptible Streptococcus pyogenes 2132 after 50 passages following overnight incubation by agar dilution method
Streptococcus pneumoniae [3] = assay: Antibacterial activity against macrolide-susceptible Streptococcus pneumoniae 7127 harboring S20N mutation in L4 ribosomal protein and A105V mutation in L22 ribosomal protein after 29 passages and 10 compound-free subculturing by retest method; assay type: functional
Streptococcus pneumoniae [4] = assay: Antibacterial activity against macrolide-resistant Streptococcus pneumoniae harboring erm(B) gene after overnight incubation by agar dilution method; assay type: functional
Method in brief: (§1)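 Agar dilution MICs on Mueller-Hinton agar with 5% sheep blood. Inoculum 10^4 CFU/spot, incubated overnight at 35°C in ambient air. Clinical S. pneumoniae or group A streptococcal isolates; resistance genotypes (erm(B), erm(A), mef(A)/mef(E)) were assigned by PCR. S. pneumoniae ATCC 49619 served as QC strain in each run. Range, MIC50 and MIC90 reported per phenotype group.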

Streptococcus pyogenes [5] = assay: Antibacterial activity against Streptococcus pyogenes harboring erm(B) gene after overnight incubation by agar dilution method; assay type: functional
Method in brief: (§2)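 Clinical isolates collected 1998–2008, with macrolide-resistance genes confirmed by PCR. MICs by agar dilution on Mueller-Hinton agar with 5% sheep blood. Inoculum 10^4 CFU/spot, incubated overnight at 35°C in ambient air. S. pneumoniae ATCC 49619 was the quality-control strain in every run.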

Streptococcus pneumoniae [6] = assay: Antibacterial activity against macrolide-susceptible Streptococcus pneumoniae 1077 after 29 passages and 10 compound-free subculturing by retest method; assay type: functional
Streptococcus pneumoniae [7] = assay: Antibacterial activity against macrolide-resistant Streptococcus pneumoniae 24 harboring erm(B) gene after overnight incubation by agar dilution method; assay type: functional
Streptococcus pyogenes [8] = assay: Antibacterial activity against macrolide-resistant Streptococcus pyogenes 237 harboring mutation in L4 ribosomal protein after overnight incubation by agar dilution method
Streptococcus pyogenes [9] = assay: Antibacterial activity against macrolide-resistant Streptococcus pyogenes 2094 harboring erm(A) gene after 43 passages and 10 compound-free subculturing by retest method
Streptococcus pneumoniae [10] = assay: Antibacterial activity against Streptococcus pneumoniae harboring mef(A) gene after overnight incubation by agar dilution method; assay type: functional; method in brief: as §2
Streptococcus pyogenes [11] = assay: Antibacterial activity against macrolide-resistant Streptococcus pyogenes 2368 harboring erm(B) gene after 6 passages and 10 compound-free subculturing by retest method
Streptococcus pyogenes [12] = assay: Antibacterial activity against macrolide-resistant Streptococcus pyogenes 2094 harboring erm(A) gene after 34 passages and 10 compound-free subculturing by retest method
Streptococcus pneumoniae [13] = assay: Antibacterial activity against macrolide-susceptible Streptococcus pneumoniae 7127 harboring S20N mutation in L4 ribosomal protein and A105V mutation in L22 ribosomal protein after 38 passages and 10 compound-free subculturing by retest method; assay type: functional
Streptococcus pyogenes [14] = assay: Antibacterial activity against Streptococcus pyogenes harboring mef(A) gene after overnight incubation by agar dilution method; assay type: functional; method in brief: as §2
Streptococcus pneumoniae [15] = assay: Antibacterial activity against macrolide-resistant Streptococcus pneumoniae harboring erm(B) and mef(A) gene after overnight incubation by agar dilution method; assay type: functional; method in brief: as §1
Streptococcus pneumoniae [16] = assay: Antibacterial activity against macrolide-resistant Streptococcus pneumoniae 2686 harboring mutation in L4 ribosomal protein after 14 passages and 10 compound-free subculturing by retest method; assay type: functional
Streptococcus pyogenes [17] = assay: Antibacterial activity against macrolide-resistant Streptococcus pyogenes 2368 harboring erm(B) gene after 18 passages and 10 compound-free subculturing by retest method
Streptococcus pyogenes [18] = assay: Antibacterial activity against macrolide-resistant Streptococcus pyogenes 2094 harboring erm(A) gene after 5 passages and 10 compound-free subculturing by retest method
Streptococcus pneumoniae [19] = assay: Antibacterial activity against macrolide-resistant Streptococcus pneumoniae 1635 harboring erm(A) gene after 32 passages and 10 compound-free subculturing by retest method; assay type: functional
Method in brief: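 Multistep selection by daily serial passage in subinhibitory drug concentrations. Medium was cation-adjusted Mueller-Hinton broth plus 5% lysed horse blood. Each day the next inoculum came from the tube 1–2 dilutions below the MIC whose turbidity matched the growth control, for up to 50 days. Clone MICs by CLSI macrodilution; identity to the parent confirmed by SmaI PFGE.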

Streptococcus pneumoniae [20] = assay: Antibacterial activity against macrolide-resistant Streptococcus pneumoniae 3665 harboring mef(A) gene after 14 passages and 10 compound-free subculturing by retest method; assay type: functional
Streptococcus pneumoniae [21] = assay: Antibacterial activity against macrolide-resistant Streptococcus pneumoniae 3009 harboring mutation in 23S rRNA after 20 passages and 10 compound-free subculturing by retest method; assay type: functional
Streptococcus pyogenes [22] = assay: Antibacterial activity against macrolide-resistant Streptococcus pyogenes 2011 harboring mef(A) gene after 50 passages following overnight incubation by agar dilution method
Streptococcus pneumoniae [23] = assay: Antibacterial activity against macrolide-resistant Streptococcus pneumoniae 3665 harboring mef(A) gene after 26 passages and 10 compound-free subculturing by retest method; assay type: functional
Streptococcus pneumoniae [24] = assay: Antibacterial activity against macrolide-susceptible Streptococcus pneumoniae 1077 after overnight incubation by agar dilution method; assay type: functional
Streptococcus pyogenes [25] = assay: Antibacterial activity against macrolide-resistant Streptococcus pyogenes harboring mef(A) gene after overnight incubation by agar dilution method; assay type: functional; method in brief: as §1
Streptococcus pyogenes [26] = assay: Antibacterial activity against macrolide-resistant Streptococcus pyogenes 2011 harboring mef(A) gene after 35 passages and 10 compound-free subculturing by retest method
Streptococcus pyogenes [27] = assay: Antibacterial activity against macrolide-resistant Streptococcus pyogenes harboring erm(A) gene after overnight incubation by agar dilution method; assay type: functional; method in brief: as §1
Streptococcus pneumoniae [28] = assay: Antibacterial activity against penicillin-susceptible Streptococcus pneumoniae after overnight incubation by agar dilution method; assay type: functional
Method in brief: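 Agar dilution on Mueller-Hinton agar supplemented with 5% sheep blood. Inoculum 10^4 CFU/spot, incubated overnight at 35°C in ambient air. Test strains were clinical pneumococcal isolates. S. pneumoniae ATCC 49619 was included as the quality control strain in each run. MIC range, MIC50 and MIC90 were reported for each susceptibility category.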

Streptococcus pyogenes [29] = assay: Antibacterial activity against macrolide-resistant Streptococcus pyogenes harboring erm(B) gene after overnight incubation by agar dilution method; assay type: functional; method in brief: as §1
Streptococcus pyogenes [30] = assay: Antibacterial activity against macrolide-resistant Streptococcus pyogenes 2094 harboring erm(A) gene after 6 passages and 10 compound-free subculturing by retest method
Streptococcus pneumoniae [31] = assay: Antibacterial activity against macrolide-susceptible Streptococcus pneumoniae 1077 after 15 passages and 10 compound-free subculturing by retest method; assay type: functional
Streptococcus pyogenes [32] = assay: Antibacterial activity against macrolide-susceptible Streptococcus pyogenes 2132 after overnight incubation by agar dilution method
Streptococcus pneumoniae [33] = assay: Antibacterial activity against macrolide-resistant Streptococcus pneumoniae 2686 harboring mutation in L4 ribosomal protein after 22 passages and 10 compound-free subculturing by retest method; assay type: functional
[34] = Streptococcus pneumoniae, 3665, read-out: MIC

CC[C@H]1OC(=O)[C@H](C)C(=O)[C@H](C)[C@@H](O[C@@H]2O[C@H](C)C[C@H](N(C)C)[C@H]2O)[C@](C)(OC)C[C@@H](C)C(=O)[C@H](C)[C@H]2N(CCCCn3cnc(-c4cccnc4)c3)C(=O)O[C@]12C [TELITHROMYCIN]
MIC (Streptococcus pneumoniae [1]): 0.06 µg/mL (≈ 0.0739 µM)
MIC (Streptococcus pyogenes [2]): 0.03 µg/mL (≈ 0.0369 µM)
MIC (Streptococcus pneumoniae [3]): 0.016 µg/mL (≈ 0.0197 µM)
MIC50 (Streptococcus pneumoniae [4]): 0.06 µg/mL (≈ 0.0739 µM)
MIC90 (Streptococcus pneumoniae [4]): 1 µg/mL (≈ 1.23 µM)
MIC50 (Streptococcus pyogenes [5]): 8 µg/mL (≈ 9.85 µM)
MIC90 (Streptococcus pyogenes [5]): 16 µg/mL (≈ 19.7 µM)
MIC (Streptococcus pneumoniae [6]): 0.125 µg/mL (≈ 0.154 µM)
MIC (Streptococcus pneumoniae [7]): 0.25 µg/mL (≈ 0.308 µM)
MIC (Streptococcus pyogenes [8]): 0.06 µg/mL (≈ 0.0739 µM)
MIC (Streptococcus pyogenes [9]): 0.5 µg/mL (≈ 0.616 µM)
MIC50 (Streptococcus pneumoniae [10]): 0.125 µg/mL (≈ 0.154 µM)
MIC90 (Streptococcus pneumoniae [10]): 0.25 µg/mL (≈ 0.308 µM)
MIC (Streptococcus pyogenes [11]): > 64 µg/mL
MIC (Streptococcus pyogenes [12]): 0.03 µg/mL (≈ 0.0369 µM)
MIC (Streptococcus pneumoniae [13]): 0.03 µg/mL (≈ 0.0369 µM)
MIC50 (Streptococcus pyogenes [14]): 0.5 µg/mL (≈ 0.616 µM)
MIC90 (Streptococcus pyogenes [14]): 1 µg/mL (≈ 1.23 µM)
MIC50 (Streptococcus pneumoniae [15]): 0.5 µg/mL (≈ 0.616 µM)
MIC90 (Streptococcus pneumoniae [15]): 1 µg/mL (≈ 1.23 µM)
MIC (Streptococcus pneumoniae [16]): 0.06 µg/mL (≈ 0.0739 µM)
MIC (Streptococcus pyogenes [17]): > 64 µg/mL
MIC (Streptococcus pyogenes [18]): 0.03 µg/mL (≈ 0.0369 µM)
MIC (Streptococcus pneumoniae [19]): 0.03 µg/mL (≈ 0.0369 µM)
MIC (Streptococcus pneumoniae [20]): 0.25 µg/mL (≈ 0.308 µM)
MIC (Streptococcus pneumoniae [20]; [34]): 0.25 µg/mL (≈ 0.308 µM)
MIC (Streptococcus pneumoniae [21]): 0.06 µg/mL (≈ 0.0739 µM)
MIC (Streptococcus pyogenes [22]): 1 µg/mL (≈ 1.23 µM)
MIC (Streptococcus pneumoniae [23]): 0.06 µg/mL (≈ 0.0739 µM)
MIC (Streptococcus pneumoniae [24]): 0.004 µg/mL (≈ 0.00493 µM)
MIC50 (Streptococcus pyogenes [25]): 0.5 µg/mL (≈ 0.616 µM)
MIC90 (Streptococcus pyogenes [25]): 1 µg/mL (≈ 1.23 µM)
MIC (Streptococcus pyogenes [26]): 0.25 µg/mL (≈ 0.308 µM)
MIC50 (Streptococcus pyogenes [27]): 0.06 µg/mL (≈ 0.0739 µM)
MIC90 (Streptococcus pyogenes [27]): 0.125 µg/mL (≈ 0.154 µM)
MIC50 (Streptococcus pneumoniae [28]): 0.06 µg/mL (≈ 0.0739 µM)
MIC90 (Streptococcus pneumoniae [28]): 0.25 µg/mL (≈ 0.308 µM)
MIC50 (Streptococcus pyogenes [29]): 8 µg/mL (≈ 9.85 µM)
MIC90 (Streptococcus pyogenes [29]): 16 µg/mL (≈ 19.7 µM)
MIC (Streptococcus pyogenes [30]): 0.03 µg/mL (≈ 0.0369 µM)
MIC (Streptococcus pneumoniae [31]): 0.25 µg/mL (≈ 0.308 µM)
MIC (Streptococcus pyogenes [32]): 0.008 µg/mL (≈ 0.00985 µM)
MIC (Streptococcus pneumoniae [33]): 0.25 µg/mL (≈ 0.308 µM)

CC[C@H]1OC(=O)[C@H](C)[C@@H](O[C@H]2C[C@@](C)(OC)[C@@H](O)[C@H](C)O2)[C@H](C)[C@@H](O[C@@H]2O[C@H](C)C[C@H](N(C)C)[C@H]2O)[C@](C)(OC)C[C@@H](C)C(=O)[C@H](C)[C@@H](O)[C@]1(C)O [CLARITHROMYCIN]
MIC (Streptococcus pneumoniae [1]): 0.06 µg/mL (≈ 0.0802 µM)
MIC (Streptococcus pyogenes [2]): 0.016 µg/mL (≈ 0.0214 µM)
MIC (Streptococcus pneumoniae [3]): 0.5 µg/mL (≈ 0.668 µM)
MIC50 (Streptococcus pneumoniae [4]): > 64 µg/mL
MIC50 (Streptococcus pyogenes [5]): > 64 µg/mL
MIC90 (Streptococcus pyogenes [5]): > 64 µg/mL
MIC (Streptococcus pneumoniae [6]): > 64 µg/mL
MIC (Streptococcus pneumoniae [7]): > 64 µg/mL
MIC (Streptococcus pyogenes [8]): 0.25 µg/mL (≈ 0.334 µM)
MIC (Streptococcus pyogenes [9]): 8 µg/mL (≈ 10.7 µM)
MIC50 (Streptococcus pneumoniae [10]): 2 µg/mL (≈ 2.67 µM)
MIC90 (Streptococcus pneumoniae [10]): 4 µg/mL (≈ 5.35 µM)
MIC (Streptococcus pyogenes [11]): > 64 µg/mL
MIC (Streptococcus pyogenes [12]): 1 µg/mL (≈ 1.34 µM)
MIC (Streptococcus pneumoniae [13]): 0.06 µg/mL (≈ 0.0802 µM)
MIC50 (Streptococcus pyogenes [14]): 4 µg/mL (≈ 5.35 µM)
MIC90 (Streptococcus pyogenes [14]): 8 µg/mL (≈ 10.7 µM)
MIC50 (Streptococcus pneumoniae [15]): > 64 µg/mL
MIC (Streptococcus pneumoniae [16]): > 64 µg/mL
MIC (Streptococcus pyogenes [17]): > 64 µg/mL
MIC (Streptococcus pyogenes [18]): 1 µg/mL (≈ 1.34 µM)
MIC (Streptococcus pneumoniae [19]): 1 µg/mL (≈ 1.34 µM)
MIC (Streptococcus pneumoniae [20]): 2 µg/mL (≈ 2.67 µM)
MIC (Streptococcus pneumoniae [20]; [34]): 4 µg/mL (≈ 5.35 µM)
MIC (Streptococcus pneumoniae [21]): > 64 µg/mL
MIC (Streptococcus pyogenes [22]): 8 µg/mL (≈ 10.7 µM)
MIC (Streptococcus pneumoniae [23]): 8 µg/mL (≈ 10.7 µM)
MIC (Streptococcus pneumoniae [24]): 0.016 µg/mL (≈ 0.0214 µM)
MIC50 (Streptococcus pyogenes [25]): 4 µg/mL (≈ 5.35 µM)
MIC90 (Streptococcus pyogenes [25]): 8 µg/mL (≈ 10.7 µM)
MIC (Streptococcus pyogenes [26]): 4 µg/mL (≈ 5.35 µM)
MIC50 (Streptococcus pyogenes [27]): 2 µg/mL (≈ 2.67 µM)
MIC90 (Streptococcus pyogenes [27]): > 64 µg/mL
MIC50 (Streptococcus pneumoniae [28]): 1 µg/mL (≈ 1.34 µM)
MIC90 (Streptococcus pneumoniae [28]): > 64 µg/mL
MIC50 (Streptococcus pyogenes [29]): > 64 µg/mL
MIC90 (Streptococcus pyogenes [29]): > 64 µg/mL
MIC (Streptococcus pyogenes [30]): > 64 µg/mL
MIC (Streptococcus pneumoniae [31]): > 64 µg/mL
MIC (Streptococcus pyogenes [32]): 0.03 µg/mL (≈ 0.0401 µM)
MIC (Streptococcus pneumoniae [33]): 32 µg/mL (≈ 42.8 µM)
